Most compounds without a hit are left out; they make up all but 1% or so of the library.
Bfl-1 A1 inh = inhibitors of the anti-apoptotic protein A1, read as caspase activation; caspase activation, % (no concentration beside the values); MEF A1-2A-BIM cells, Caspase-Glo 3/7 luminescence, 3 h; percent of clofoctol response, vehicle zero; 330,000 tested, 0.066% active; AID 2462;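 active = over half of replicate activation scores above 10%, or exactly half above 10 with the replicate mean above 10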
NALP1 inh = inhibitors of NALP1 inflammasome in yeast; inhibition, % at 10 µM; S. cerevisiae NALP1/ASC/caspase-1 growth, X-gal OD620, 72 h; 280,000 tested, 0.61% active; in the data active = inhibition mostly above about 24%, no sharp cut-off; inactive = mostly below about 32%
NLRP3 yeast inh = blocks the NALP3 inflammasome reconstituted in yeast. Yeast reconstituted NLRP3/ASC/caspase-1, beta-gal luminescence, 24 h. inhibition, % at 10 µM. 330,000 tested, 0.39% active. AID 2825;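 active = inhibition of 50% or more; inactive = inhibition below 50%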;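 note: plate controls were induced DMSO wells for no effect and uninduced yeast grown without galactose for full effect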
T cell HTS = T cell immune modulation candidate; 2C CD8+ T cell-vesicle binding, flow cytometry; stronger effect = lower value; response (vesicle binding), % at 7 µM; 330,000 tested, 0.068% active;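 active = response, share of CD8 T cells binding vesicles, and their 90th percentile fluorescence all below set limits, cut at about 80% in these data, passing the limit was not always enough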;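 note: values below 100% mean blocked vesicle binding to the CD8+ T cells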
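Benchmarks: naked versus QL9-loaded vesicles / Assay system: purified 2C TCR transgenic mouse naive CD8+ T cells / Technique: high-throughput flow cytometry with anti-B7-1 and anti-CD8 staining / Timing: Cell–vesicle co-incubation 1.5 h at 37 °C, staining 20 min on ice / Read-out: percent CD8+ FL2 mean versus row control / Probe or stimulus: QL9-loaded Drosophila micro-vesicles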
Active calls of the source: *; i = inactive; ? = inconclusive; . = not tested or not shown.

SMILES	Bfl-1 A1 inh	NALP1 inh	NLRP3 yeast inh	T cell HTS
C[C@H](CO)N1C[C@H](C)[C@@H](CN(C)Cc2ccc(C(=O)O)cc2)Oc2c(NS(=O)(=O)c3cn(C)cn3)cccc2C1=O	1.1	.	23.7	480.4
CCN(CC)CCCNC(=O)c1cn(CCOC)c(=O)c2c1c1ccccc1n2C	0.2	30.6*	-7.2	423.9
Cc1ccc(-c2ccc(/C=C(\C#N)C(=O)Nc3cc(C)nn3-c3ccccc3)o2)cc1	32.6*	24.1	26.1	502.1
Cn1ncc(Br)c1C(=O)N1CCCC1	1.6	20.2	18.0	352.6
O=C(O)c1cccnc1SC1CC(=O)N(Cc2ccccc2)C1=O (stereo not given)	-0.4	0.6	4.3	416.3
CC1CCCCC1Nc1nc2ccc(Cl)cc2n2cnnc12 (stereo not given)	0.3	9.6	4.5	307.2
N/C(=N\OC(=O)CCC1CCCC1)c1ccc([N+](=O)[O-])cc1	0.5	2.5	-9.7	214.9
CC(C)N1CCN(Cc2cccn2-c2nccs2)CC1CCO (stereo not given)	-0.6	3.7	8.0	334.7
Cc1ccc(NC(=O)Cn2nnc(C(=O)Nc3ccc(F)c(Cl)c3)c2N)cc1	-2.0	37.0*	4.7	363.4
O=C(CCc1ccccc1)N/N=C/c1cc(Br)ccc1O	-0.3	22.0	15.4	0.0*
O=[N+]([O-])c1cc(S(=O)(=O)O)cc([N+](=O)[O-])c1NN(c1ccccc1)c1ccccc1	-0.2	7.5	13.4	312.3
COc1ccc(C(=O)N2CCN(c3ccccc3Cl)CC2)cc1S(=O)(=O)NC1CC1	-1.0	.	-7.6	141.6
CN(CCOc1ccccc1)CC(=O)Nc1ccc(S(=O)(=O)N2CCCC2)cc1	0.1	2.2	-3.1	138.2
COCCCN1Cc2cccc(C(=O)O)c2C1=O	0.0	37.7*	11.6	583.3
COc1ccc(OC)c2c1C(=O)c1ccccc1C2=O	0.0	25.3	2.8	317.2
O=C(CN1CCN(c2ccccc2)CC1)c1ccc2cc[nH]c2c1	0.1	37.7*	20.7	725.5
COc1ccc(CCNCc2ccc(OCC(=O)N3CCCCC3)c(OC)c2)cc1OC	-0.8	34.3*	-3.5	72.5
Cc1c(/C=N/NC(=O)CNc2ccccc2)c2ccccn2c1C(=O)c1ccc(Cl)cc1	0.1	21.0	10.7	183.8
CCCC(C)c1nnc(NC(=O)C2CCCO2)s1 (stereo not given)	-0.8	32.7*	23.6	i
CCCc1cc(=O)oc2c(CN(CC)CC)c(O)c(Cl)cc12	0.4	35.1*	11.6	200.5
COc1ccc(C(CNC(=O)c2oc3ccc(F)cc3c2C)N2CCCCC2)cc1 (stereo not given)	.	-0.3	20.2	i
Cc1cc(C(=O)CCl)c(C)n1CCc1ccc(F)cc1	0.5	-17.9	-86.0	465.6
O=C(COC(=O)c1cc(Cl)ccc1O)NNC(=O)c1ccccc1F	-0.4	.	1.7	258.8
CCN(CC)C(=O)C1CCCN(Cc2ccc3ccccc3c2)C1 (stereo not given)	0.0	21.6	11.2	234.5
COc1cc(/C=C2/C(=N)N3C=CSC3=NC2=O)ccc1OCCCOc1cc(C)ccc1C	8.5*	6.6	34.2	233.9
SMILES	Bfl-1 A1 inh	NALP1 inh	NLRP3 yeast inh	T cell HTS
COCCN(CCOC)Cc1cc(=O)oc2cc3c(cc12)CCC3	0.4	7.5	4.4	511.1
O=C(Nc1ccccc1)C(=O)Nc1ccc2c(c1)N(C(=O)C1CC1)CCC2	-12.2	.	8.4	418.1
COc1ccc(-[n+]2c(C)cc(/C=C3\Sc4ccccc4N3C)cc2C)cc1	-1.6	28.4*	12.4	i
CCc1nc(N2CCN(C(=O)CCl)CC2)c2c3c(sc2n1)CC(C)CC3 (stereo not given)	0.1	40.2*	23.7	286.5
CCOC(=O)c1ccc(N2CCOCC2)c(NC(=O)c2ccc3c(c2)OCO3)c1	-0.4	-9.8	31.7	564.0
CC(=O)Nc1ccc(NC(=O)C(=O)NCC(c2ccco2)N2CCc3ccccc32)cc1 (stereo not given)	32.2*	.	13.4	567.2
O=C(CCC(=O)N1CCN(c2ccccc2F)CC1)N1CCN(c2ccccc2)CC1	9.4*	7.2	12.0	156.8
CCn1c(-c2cc(-c3ccc(C)cc3)nc3ccccc23)n[nH]c1=S	0.0	5.1	39.6	347.4
COc1ccc(S(=O)(=O)N2CCCCC2)cc1C(=O)N1CCCC1	1.4	11.5	21.9	0.0*
O=C(COC(=O)C1CCC1)NC(=O)c1ccccc1	0.6	.	11.3	0.0*
CN(c1ccccc1)S(=O)(=O)c1cccc(NC(=O)c2ccc(Cl)c([N+](=O)[O-])c2)c1	-0.5	.	9.5	387.3
Oc1ccc(/C=N/N2CCN(C3c4ccccc4-c4ccccc43)CC2)cc1O	29.4*	8.9	28.5	232.4
Cc1cc(C(=O)CCl)c(C)n1CCc1ccc(Cl)cc1	14.2*	-7.5	-97.3	643.0
CCn1c(SCC(=O)Nc2ccc(F)cc2)nnc1C1CC1	0.8	11.8	-8.4	214.9
CCC(C)c1ccccc1OCC(=O)NN1C(=O)c2ccccc2C1=O (stereo not given)	0.7	15.8	18.0	290.9
Cc1cccc(NC(=O)C2CCCN2C(=O)Oc2ccccc2)c1 (stereo not given)	-0.3	44.9*	6.7	846.0
CC(C)Cc1nnc(NS(=O)(=O)Cc2ccccc2)s1	0.1	43.6*	12.6	740.0
O=C(COc1ccccc1Cl)Nc1ccc2[nH]c(=O)[nH]c2c1	.	.	14.4	.
Cc1ccc2c(c1)/C(=C/c1ccccc1F)C(=O)N2	0.4	6.2	29.3	34.2
O=C(NC(=S)NCc1cccnc1)c1cc2ccccc2o1	?	-8.1	35.6	123.9
CCCc1cc(=O)[nH]c(SCCOc2ccc(OCC)cc2)n1	-1.7	43.7*	20.2	209.9
CC(=O)c1ccc(S(=O)(=O)NCC(=O)N2CCN(C/C=C/c3ccccc3)CC2)cc1	0.2	.	-0.2	241.6
Cc1ccccc1-c1nn(-c2ccc(F)cc2F)cc1CNCCCO	0.6	19.8*	12.8	245.2
O=c1[nH]c2cccnc2n1Cc1ccccc1	0.6	41.2*	7.4	702.1
Cc1[nH]n(-c2ccccc2)c(=O)c1C(c1ccccc1[N+](=O)[O-])C(C#N)C#N (stereo not given)	0.6	-11.0	-27.1	265.9
SMILES	Bfl-1 A1 inh	NALP1 inh	NLRP3 yeast inh	T cell HTS
Oc1ccc(O)c(/C(=N/Nc2ccccc2)c2ccccc2)c1	1.3	41.6*	5.2	527.5
O=C(Nc1ccncc1)Nc1ccc(Cl)cc1Cl	0.6	30.4*	22.5	375.1
Cc1ccc(C(=O)N2CCN(c3ccc(NC(=S)NC(=O)Cc4ccccc4)cc3)CC2)cc1	-0.2	-1.5	-12.0	0.0
CC(C)c1ccccc1OCC(=O)NN1C(=O)c2ccccc2C1=O	-0.1	42.3*	-0.7	398.3
CCCCN(CCCC)Cc1cc2ccccc2c2c1COC2	-0.6	44.2*	-5.5	204.2
C/C(=N\NC(=O)c1ccc(Br)o1)c1cc2c(cc1NC(=O)CCC(=O)O)OCO2	-0.3	2.3	14.8	0.0*
CCc1ccc(C2NC(C(=O)O)CS2)cc1 (stereo not given)	.	50.1*	.	.
C[C@@H](NC(=O)c1[nH]cnc1C(=O)Nc1ccon1)c1ccccc1	0.6	.	6.6	197.0
